Assay results from ChEMBL document CHEMBL2440035, “Azetidines and spiro azetidines as novel P2 units in hepatitis C virus NS3 protease inhibitors” (Bioorg Med Chem Lett, 2013).

How the values were obtained:
Huh-7 = assay: Cytotoxicity against human HuH7 cells; format: cell-based
Procedure, shortened: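 Huh7 cytotoxicity measured together with the replicon antiviral assay, by extraction and amplification of ribosomal RNA. Each concentration run in triplicate and reported as mean.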

Vero = assay: Cytotoxicity against african green monkey Vero cells; format: cell-based; details: chlorocebus sabaeus
Procedure, shortened: (§1)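 Cytotoxicity was profiled in three cell types: primary human peripheral blood mononuclear (PBM) cells, CEM (a human T-cell-derived line) and Vero (African green monkey kidney epithelial cells).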

CCRF-CEM = assay: Cytotoxicity against human CEM cells; format: cell-based; procedure, shortened: as §1
PBMC = assay: Cytotoxicity against human PBMC; format: cell-based; procedure, shortened: as §1
Hepatitis C virus = assay: Antiviral activity against Hepatitis C virus infected in human HuH7 cells assessed as viral RNA replication; format: functional, organism-based, Hepacivirus hominis; details: Huh-7
Procedure, shortened: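 Subgenomic HCV replicon in Huh7 cells; inhibition of HCV RNA replication measured by extraction and amplification of HCV RNA. Each concentration run in triplicate and reported as mean; EC50 derived.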

SMILES	CC50 (Huh-7) [µM]	CC50 (Vero) [µM]	CC50 (CCRF-CEM) [µM]	CC50 (PBMC) [µM]	EC50 (Hepatitis C virus) [µM]	EC90 (Hepatitis C virus) [µM]
CCCC(NC(=O)C1CCN1C(=O)[C@@H](NC(=O)[C@@H](NC(=O)c1cnccn1)C1CCCCC1)C(C)(C)C)C(=O)C(=O)NCCOC (some centres not stated)	> 10	> 100	38	> 100	> 10	> 10
CCCC(NC(=O)C1N(C(=O)[C@@H](NC(=O)C2CCCCC2)C(C)(C)C)CC12Cc1ccccc1C2)C(=O)C(=O)NC1CC1 (some centres not stated)	10	43	22	31	> 10	> 10
CCCC(NC(=O)C1N(C(=O)[C@@H](NC(=O)[C@@H](NC(=O)c2cnccn2)C2CCCCC2)C(C)(C)C)CC12Cc1ccccc1C2)C(=O)C(=O)NC1CC1 (some centres not stated)	> 10	> 100	72	> 100	> 10	> 10
CCCC(NC(=O)C1N(C(=O)[C@@H](NC(=O)Nc2ccc(OC)cc2)C(C)(C)C)CC12Cc1ccccc1C2)C(=O)C(=O)NC1CC1 (some centres not stated)	> 10	43	–	22	> 10	> 10
CCCC(NC(=O)C1N(C(=O)[C@@H](NC(=O)Nc2ccccc2)C(C)(C)C)CC12Cc1ccccc1C2)C(=O)C(=O)NC1CC1 (some centres not stated)	> 10	46	–	15	> 10	> 10
CC(C)(C)[C@H](NC(=O)NC1CCCCC1)C(=O)N1CC2(Cc3ccccc3C2)C1C(=O)NC(CC1CCC1)C(=O)C(=O)NC1CC1 (some centres not stated)	5.5	26	15	15	5.8	9.8
C=CCNC(=O)C(=O)C(CCC)NC(=O)C1CCN1C(=O)[C@@H](NC(=O)[C@@H](NC(=O)c1cnccn1)C1CCCCC1)C(C)(C)C (some centres not stated)	> 10	> 100	30	27	> 10	> 10
CCCC(NC(=O)C1N(C(=O)[C@@H](NC(=O)CC(C)(C)C)C(C)(C)C)CC12Cc1ccccc1C2)C(=O)C(=O)NC1CC1 (some centres not stated)	> 10	46	35	44	> 10	> 10
CCCC(NC(=O)C1CCN1C(=O)[C@@H](NC(=O)[C@@H](NC(=O)c1cnccn1)C1CCCCC1)C(C)(C)C)C(=O)C(=O)NC1CC1 (some centres not stated)	> 10	> 100	> 100	> 100	> 10	> 10
